Here are results for 19 molecules from ChEMBL document CHEMBL4152298, “Total synthesis of acylphloroglucinols and their antibacterial activities against clinical isolates of multi-drug resistant (MDR) and methicillin-resistant strains of Staphylococcus aureus” (2018).

What all share (assay type): functional
Test [1] concerns Staphylococcus aureus. Kind of test: Antibacterial activity against methicillin-resistant Staphylococcus aureus EMRSA15 by MTT dye based assay. In short, it runs like this:
(§1)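 Strains grown on nutrient agar for 24 h at 37 °C before testing. Compounds dissolved in DMSO, diluted in MHB to 512 mg/L stock. Two-fold serial broth microdilution in MHB, final 128 to 0.25 mg/L in the initial evaluation. Final DMSO 1.56% to 0.0031% v/v. Inoculum 5×10^5 cfu/mL, 37 °C incubation, duplicates. MTT added for 20 min. MIC is the lowest concentration with no colour change.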
(Formazan colour is commonly taken as a measure of viable cells.)

In test [2] the test system is Staphylococcus aureus. Kind of test: Antibacterial activity against Staphylococcus aureus SA1199B over-expressing NorA by MTT dye based assay. In short, it runs like this:
as §1

Test [3] deals with Staphylococcus aureus. The experiment in a line: Antibacterial activity against methicillin-resistant Staphylococcus aureus isolate XU212 harboring TetK tetracycline efflux pump by MTT dye based assay. In outline: as §1
Test [4] has as its system Staphylococcus aureus. Kind of test: Antibacterial activity against Staphylococcus aureus RN4220 harboring MsrA macrolide efflux protein by MTT dye based assay. In outline:
as §1

The subject of test [5] is Staphylococcus aureus. Kind of test: Antibacterial activity against Staphylococcus aureus ATCC 25923 by MTT dye based assay. In short, it runs like this: as §1
For test [6], the system named is Staphylococcus aureus. The experiment in a line: Antibacterial activity against methicillin-resistant Staphylococcus aureus EMRSA16 by MTT dye based assay. In outline: as §1

Converted amounts (≈) assume the structure as drawn.

For orientation: MIC means the least concentration at which growth counts as inhibited. Low values mean inhibition by little substance, high ones a need for much substance. `CC[C@H](C)C(=O)c1c(O)cc(O)cc1OC/C=C(\C)CCC=C(C)C` [OLYMPICIN A]: the MIC in test [1] was found to be 1 µg/mL (≈ 2.89 µM); in test [2], 1 µg/mL (≈ 2.89 µM); in test [3] it was 0.5 µg/mL (≈ 1.44 µM); in test [4], 1 µg/mL (≈ 2.89 µM); in test [5], 1 µg/mL (≈ 2.89 µM); in test [6], 0.5 µg/mL (≈ 1.44 µM).
As to `CC[C@H](C)C(=O)c1c(O)cc(O)cc1OC/C=C(\C)CC/C=C(\C)CCC=C(C)C`, the MIC in test [1], in test [2], in test [3], in test [4], in test [5] and in test [6] was > 512 µg/mL throughout.
For `CCCCCCCCCCOc1cc(O)cc(O)c1C(=O)[C@@H](C)CC`, the MIC in test [1] was 0.5 to 1 µg/mL (≈ 1.43 to 2.85 µM); in test [2], 2 µg/mL (≈ 5.71 µM); in test [3], 2 to 4 µg/mL (≈ 5.71 to 11.4 µM); in test [4] it was 1 µg/mL (≈ 2.85 µM); in test [5] it was 1 to 2 µg/mL (≈ 2.85 to 5.71 µM); in test [6], 0.25 µg/mL (≈ 0.713 µM).
For the molecule `CCCCCCCCCCCCCCCCCCOc1cc(O)cc(O)c1C(=O)[C@@H](C)CC`, the MIC in test [1], in test [2], in test [3], in test [4], in test [5] and in test [6] was > 512 µg/mL each time.
On to `CCn1cc(C(=O)O)c(=O)c2cc(F)c(N3CCNCC3)cc21` [NORFLOXACIN], for which the MIC amounted to 0.5 µg/mL (≈ 1.57 µM) in test [1]; 32 µg/mL (≈ 100 µM) in test [2]; 8 µg/mL (≈ 25.1 µM) in test [3]; 0.5 µg/mL (≈ 1.57 µM) in test [4]; 0.5 µg/mL (≈ 1.57 µM) in test [5]; 256 µg/mL (≈ 802 µM) in test [6].
In the case of `CCCCC(=O)c1c(O)cc(O)cc1OC/C=C(\C)CCC=C(C)C`, the MIC in test [1] came out at 1 µg/mL (≈ 2.89 µM); in test [2] it was 1 µg/mL (≈ 2.89 µM); in test [3], 0.5 µg/mL (≈ 1.44 µM); in test [4] it was 0.5 µg/mL (≈ 1.44 µM); in test [5], 0.5 µg/mL (≈ 1.44 µM); in test [6] it was 0.5 µg/mL (≈ 1.44 µM).
In the case of `CCCCCCCCOc1cc(O)cc(O)c1C(=O)[C@@H](C)CC`, the MIC is 0.5 µg/mL (≈ 1.55 µM) in test [1]; 0.25 to 0.5 µg/mL (≈ 0.775 to 1.55 µM) in test [2]; 0.5 µg/mL (≈ 1.55 µM) in test [3]; 0.5 µg/mL (≈ 1.55 µM) in test [4]; 0.25 to 0.5 µg/mL (≈ 0.775 to 1.55 µM) in test [5]; 0.25 µg/mL (≈ 0.775 µM) in test [6].
As for `CN[C@H](CC(C)C)C(=O)N[C@H]1C(=O)N[C@@H](CC(N)=O)C(=O)N[C@H]2C(=O)N[C@H]3C(=O)N[C@H](C(=O)N[C@H](C(=O)O)c4cc(O)cc(O)c4-c4cc3ccc4O)[C@H](O)c3ccc(c(Cl)c3)Oc3cc2cc(c3O[C@@H]2O[C@H](CO)[C@@H](O)[C@H](O)[C@H]2O[C@H]2C[C@](C)(N)[C@H](O)[C@H](C)O2)Oc2ccc(cc2Cl)[C@H]1O` [VANCOMYCIN], the MIC in test [1], in test [2], in test [5] and in test [6] was 0.25 µg/mL (≈ 0.173 µM) throughout.
`CC[C@H](C)C(=O)c1c(O)cc(O)cc1OCC=C(C)C`: the MIC was 16 µg/mL (≈ 57.5 µM) in test [1]; 16 µg/mL (≈ 57.5 µM) in test [2]; 4 to 8 µg/mL (≈ 14.4 to 28.7 µM) in test [3]; 8 µg/mL (≈ 28.7 µM) in test [4]; 8 µg/mL (≈ 28.7 µM) in test [5]; 4 µg/mL (≈ 14.4 µM) in test [6].
In the case of `CCCCCCCCCCCCCCCCCC(=O)c1c(O)cc(O)cc1OC/C=C(\C)CCC=C(C)C`, the MIC in test [1], in test [2], in test [3], in test [4], in test [5] and in test [6] was > 512 µg/mL in each case.
As to `CC[C@H](C)C(=O)c1c(O)cc(O)cc1OCCC(C)CCCC(C)C` (some centres not stated), the MIC was 0.5 to 1 µg/mL (≈ 1.43 to 2.85 µM) in test [1]; 0.5 to 1 µg/mL (≈ 1.43 to 2.85 µM) in test [2]; 1 µg/mL (≈ 2.85 µM) in test [3]; 0.5 µg/mL (≈ 1.43 µM) in test [4]; 1 µg/mL (≈ 2.85 µM) in test [5]; 0.25 µg/mL (≈ 0.713 µM) in test [6].
For `CCC(=O)c1c(O)cc(O)cc1OC/C=C(\C)CCC=C(C)C`, the MIC in test [1] came out at 2 µg/mL (≈ 6.28 µM); in test [2], 2 µg/mL (≈ 6.28 µM); in test [3], 1 µg/mL (≈ 3.14 µM); in test [4] it was 1 µg/mL (≈ 3.14 µM); in test [5], 2 µg/mL (≈ 6.28 µM); in test [6], 1 µg/mL (≈ 3.14 µM).
Consider `CC(C)=CCC/C(C)=C/COc1cc(O)cc(O)c1C(=O)c1ccccc1`, for which the MIC in test [1] worked out at 1 µg/mL (≈ 2.73 µM); in test [2] it was 1 µg/mL (≈ 2.73 µM); in test [3], 1 µg/mL (≈ 2.73 µM); in test [4] it was 1 µg/mL (≈ 2.73 µM); in test [5] it was 1 µg/mL (≈ 2.73 µM); in test [6], 0.5 µg/mL (≈ 1.36 µM).
`CCCCCCCCCCCCOc1cc(O)cc(O)c1C(=O)[C@@H](C)CC`: the MIC in test [1] stood at 16 µg/mL (≈ 42.3 µM); in test [2], 16 µg/mL (≈ 42.3 µM); in test [3], 64 µg/mL (≈ 169 µM); in test [4], 8 µg/mL (≈ 21.1 µM); in test [5], 128 µg/mL (≈ 338 µM); in test [6] it was 16 µg/mL (≈ 42.3 µM).
Take `CCCC(=O)c1c(O)cc(O)cc1OC/C=C(\C)CCC=C(C)C`: the MIC in test [1] was 2 µg/mL (≈ 6.02 µM); in test [2] it was 2 µg/mL (≈ 6.02 µM); in test [3], 2 µg/mL (≈ 6.02 µM); in test [4] it was 2 µg/mL (≈ 6.02 µM); in test [5], 2 µg/mL (≈ 6.02 µM); in test [6] it was 1 µg/mL (≈ 3.01 µM).
For `CC[C@H](C)C(=O)c1c(O)cc(O)cc1OCCC(C)C`, the MIC is 2 to 4 µg/mL (≈ 7.13 to 14.3 µM) in test [1]; 2 µg/mL (≈ 7.13 µM) in test [2]; 4 µg/mL (≈ 14.3 µM) in test [3]; 2 µg/mL (≈ 7.13 µM) in test [4]; 2 µg/mL (≈ 7.13 µM) in test [5]; 2 to 4 µg/mL (≈ 7.13 to 14.3 µM) in test [6].
Turning to `CC(=O)c1c(O)cc(O)cc1OC/C=C(\C)CCC=C(C)C`, the MIC in test [1] was 16 µg/mL (≈ 52.6 µM); in test [2], 8 µg/mL (≈ 26.3 µM); in test [3], 8 µg/mL (≈ 26.3 µM); in test [4], 8 µg/mL (≈ 26.3 µM); in test [5] it was 16 µg/mL (≈ 52.6 µM); in test [6] it was 4 µg/mL (≈ 13.1 µM).
As for `CC[C@H](C)C(=O)c1c(O)cc(O)cc1OCc1ccccc1`, the MIC in test [1] is 8 µg/mL (≈ 26.6 µM); in test [2] it was 8 µg/mL (≈ 26.6 µM); in test [3] it was 4 µg/mL (≈ 13.3 µM); in test [4], 4 to 8 µg/mL (≈ 13.3 to 26.6 µM); in test [5], 4 µg/mL (≈ 13.3 µM); in test [6] it was 4 µg/mL (≈ 13.3 µM).
Consider `CCCCCCCCCC(=O)c1c(O)cc(O)cc1OC/C=C(\C)CCC=C(C)C`, for which the MIC in test [1] was 512 µg/mL (≈ 1230 µM); in test [2], 512 µg/mL (≈ 1230 µM); in test [3] it was 64 µg/mL (≈ 154 µM); in test [4], 256 µg/mL (≈ 614 µM); in test [5], 512 µg/mL (≈ 1230 µM); in test [6], 64 µg/mL (≈ 154 µM).
